In data set [1] the test system is MDA-MB-231 cells. The data set is classed as in vivo, mouse. The conditions noted are these: 15 mg/kg ip every other day. A digest of the protocol: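 Six-week-old female NSG mice, in groups of 4, received 2 × 10^6 cells (grown in RPMI with 5% FBS) into the fourth mammary fat pad. Tumors grew for 2 weeks before stapled peptide treatment began, given intraperitoneally every other day for 5 weeks, […]. Mice were then euthanized and the dissected tumors were weighed individually.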

Data set [2] is described as follows: Tolerability in treated NSG mice. It is filed as in vivo, mouse.
The test system of data set [3] is MDA-MB-231 cells. Briefly: Ki67 and CD31 staining of primary tumors. It is filed as in vivo, mouse.
In another data set the test system is breast cancer cells. In words: Cell proliferation in vitro. The data set is classed as cell-based.
Data set [4] in a line: Biodistribution of I125-labeled peptides. It is filed as in vivo, mouse.
The nature of data set [5]: Blood clearance of I125-labeled peptides. The data set is classed as in vivo, mouse. The conditions noted are these: calculated by the authors, stated in Discussion. An outline of the steps:
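Peptides were iodinated with I125 on iodination beads (1 bead per 50 µg peptide): I125 was preincubated with the beads for 5 min, then peptide in PBS was added for 15 to 20 min. Free label was removed on 1K-cutoff filters, and labeling efficiency was checked by TLC (85% methanol). Dosing was i.v. via the tail vein, with blood drawn from the opposite vein at 5, 30, 60 min, 3 h and 24 h (3 animals). Blood was weighed, gamma-counted and expressed as activity/g to derive half-life.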

The next data set deals with WASF3. The conditions noted are these: in vitro; cited from earlier work.

Consider one substance from PMC5480654 (Cancer Growth and Metastasis, 2017).

With “FAM-PEG3-LEK*TNS* LAKIIRQL (sidechain bridge or staple) [WAHM1]”, in the data set on MDA-MB-231 cells [1] (5 weeks, vs control tumors), the “weight of the tumors at conclusion of treatment” value is on record as “significant reduction”. The “number of surface tumor nodules on the lungs” value in the data set on MDA-MB-231 cells [1] (5 weeks, vs vehicle control) was “significant reduction in the number of surface tumor nodules”. For the same substance, in the data set with MDA-MB-231 cells [1] (after 5 weeks, vs DMSO vehicle), the “dissemination of tumor cells (bioluminescence imaging)” value is recorded as “significant reduction in the observed extent of dissemination of tumor cells”. Further, the “overall body weight at conclusion of treatment” value in data set [2] (15 mg/kg ip every other day, 5 weeks) is on record as “reduced”. For the same substance, the “morbidity at the higher dose” value in data set [2] (30 mg/kg ip every other day, after 2 weeks, dose discontinued) was “significant morbidity and weight loss”. Moreover, the “Ki67 staining of primary tumors (proliferation potential)” value in the data set with MDA-MB-231 cells [3] (WAHM1-treated vs control mice, printed as 25% vs 22%, no significant difference) is listed as 25%. The “number and size of microvessels in the primary tumors (anti-CD31)” value with MDA-MB-231 cells [3] (after 5 weeks, vs vehicle alone) is “significant reduction after 5 weeks in the number and size of microvessels”. The “effect on cell proliferation” value in the data set on breast cancer cells was “does not affect cell proliferation”. Also, the “tumor uptake, WAHM1 compared with WANT3-v1” value in data set [4] (I125-labeled Tyr-N-term versions, SPECT) is “significantly greater than for the WANT3-v1 peptide”. The “radioactivity per gram of tissue (gamma counting)” value in data set [4] (I125-labeled peptide, organs and tumor isolated after 72 h) is listed as “significant uptake in tumors after 72 hours”. The “retention time in the blood system” value in data set [5] is ~ 30 minutes. For the same substance, the “phosphoactivation of WASF3” value with WASF3 is reported as “suppresses phosphoactivation of WASF3”.
